Structures can show the parent of a compound that is named as a salt.
Columns and labels:
NCI-H460 = assay: Cytotoxicity against human NCI-H460 cells by MTT assay; assay type: functional, cell-based
[1] = Cytotoxicity against human RKOp27 cells by MTT assay; assay type: functional, cell-based
HL-60 = assay: Cytotoxicity against human HL60 cells by MTT assay; assay type: functional, cell-based
In short: (§1)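 Growth inhibition by MTT assay (Mosmann method) on human cancer cell lines and on normal human fetal lung fibroblast WI 38 cells.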

U-937 = assay: Cytotoxicity against human U937 cells by MTT assay; assay type: functional, cell-based; in short: as §1
K562 = assay: Cytotoxicity against human K562 cells by MTT assay; assay type: functional, cell-based; in short: as §1
G-361 = assay: Cytotoxicity against human G361 cells by MTT assay; assay type: functional, cell-based; in short: as §1
SK-MEL-28 = assay: Cytotoxicity against human SK-MEL-28 cells by MTT assay; assay type: functional, cell-based; in short: as §1
GOTO = assay: Cytotoxicity against human GOTO cells by MTT assay; assay type: functional, cell-based; in short: as §1
[2] = tested on: Human immunodeficiency virus; assay: Antiviral activity against HIV infected in human CEM-SS cells assessed as inhibition of virus induced cell killing by XTT assay; assay type: functional, organism-based; conditions: Human immunodeficiency virus 1, CEM-SS
In short: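 Microtiter anti-HIV assay in CEM-SS cells or fresh human PBMCs, measuring inhibition of HIV-induced cell killing or HIV replication. Read-out is XTT tetrazolium reduction to formazan by viable cells.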

[3] = target: Human immunodeficiency virus type 1 reverse transcriptase (Human immunodeficiency virus 1, UniProt Q72547); assay: Inhibition of recombinant HIV1 reverse transcriptase in cell free Quan-T-RT by scintillation proximity assay
[4] = Therapeutic index, ratio of toxic dose of drug for 50% of the population TD50 to minimum effective dose ED50 of the population; conditions: read-out: Ratio TD50/ED50
[5] = (§2) Inhibition of HCV NS3/4A protease activity after 48 hrs by RT-PCR; design: species or system Hepacivirus hominis
Hepacivirus hominis = assay: as §2
[6] = Cytotoxicity against human hepatocytes by MTT assay; assay type: cell-based, Hepatocyte
[7] = Cytotoxicity against human WI38 cells by MTT assay; assay type: cell-based; conditions: WI-38; in short: as §1
HCV NS3-4A protease = assay: Therapeutic index, ratio of CC50 for human hepatocytes to IC50 for HCV NS3-4A protease; assay type: cell-based, Hepatocyte; conditions: read-out: Ratio CC50/IC50
SK-OV-3 = assay: Cytotoxicity against human SKOV3 cells by MTT assay; assay type: functional, cell-based
NB1 = assay: Cytotoxicity against human NB-1 cells by MTT assay; assay type: functional, cell-based; in short: as §1
SF-268 = assay: Cytotoxicity against human SF268 cells by MTT assay; assay type: functional, cell-based

For `COc1c2occc2c(OC)c2c(=O)c(C=O)coc12`, the IC50 (NCI-H460) was 0.0284 nM, the IC50 [1] was 0.0255 nM and the IC50 (HL-60) was 0.0313 nM. For the same compound, the IC50 (U-937) was 0.0291 nM, the IC50 (K562) was 0.0258 nM and the IC50 (G-361) was 0.0263 nM. For the same compound, the IC50 (SK-MEL-28) was 0.0266 nM, the IC50 (GOTO) was 0.0278 nM and the EC50 [2] was 0.02 nM. It also gave an IC50 [3] of 17500 nM, a selectivity ratio [4] of 32600 and an IC50 [5] of 421 nM. It also gave an IC90 (Hepacivirus hominis) of 796 nM, a CC50 [6] of 234000 nM and an IC50 [7] of 0.0321 nM. It also gave a selectivity ratio (HCV NS3-4A protease) of 556.
`COc1c(C(=O)/C=C/Nc2ccncc2)c(O)c(OC)c2occc12` showed an IC50 (NCI-H460) of 0.0284 nM, an IC50 [1] of 0.0255 nM and an IC50 (HL-60) of 0.0263 nM. The IC50 (U-937) was 0.0263 nM, the IC50 (K562) was 0.0263 nM and the IC50 (G-361) was 0.0263 nM. The IC50 (SK-MEL-28) was 0.0281 nM, the IC50 (GOTO) was 0.0253 nM and the EC50 [2] was 0.01 nM. The IC50 [3] was 4800 nM, the selectivity ratio [4] was 1260 and the IC50 [5] was 986 nM. It also gave an IC90 (Hepacivirus hominis) of 2310 nM, a CC50 [6] of 435000 nM and an IC50 [7] of 0.0253 nM. The selectivity ratio (HCV NS3-4A protease) was 441.
In the case of `COc1c(C(=O)c2cnc3nc4ccccc4n3c2)c(O)c(OC)c2occc12`, the IC50 (NCI-H460) is reported as 0.0277 nM, the IC50 [1] is reported as 0.0277 nM and the IC50 (HL-60) is reported as 0.026 nM. The IC50 (U-937) was 0.0272 nM, the IC50 (K562) was 0.0269 nM and the IC50 (G-361) was 0.0263 nM. For the same compound, the IC50 (SK-MEL-28) was 0.0253 nM, the IC50 (GOTO) was 0.0278 nM and the EC50 [2] was 0.02 nM. The IC50 [3] was 25700 nM, the selectivity ratio [4] was 1.14e+06 and the IC50 [5] was 564 nM. For the same compound, the IC90 (Hepacivirus hominis) was 1320 nM, the CC50 [6] was 234000 nM and the IC50 [7] was 0.0472 nM. For the same compound, the selectivity ratio (HCV NS3-4A protease) was 415.
Compound `COc1c(C(=O)C2=CN3C(=CN=C2)Nc2ccccc23)c(O)c(OC)c2occc12` has an IC50 (NCI-H460) of 0.0255 nM, an IC50 [1] of 0.0277 nM and an IC50 (HL-60) of 0.0325 nM. The IC50 (U-937) was 0.0333 nM, the IC50 (K562) was 0.0338 nM and the IC50 (G-361) was 0.0316 nM. The IC50 (SK-MEL-28) was 0.0321 nM, the IC50 (GOTO) was 0.0329 nM and the EC50 [2] was 0.35 nM. For the same compound, the IC50 [3] was 9440 nM, the selectivity ratio [4] was 21700 and the IC50 [5] was 444 nM. The IC90 (Hepacivirus hominis) was 955 nM, the CC50 [6] was 256000 nM and the IC50 [7] was 0.0333 nM. For the same compound, the selectivity ratio (HCV NS3-4A protease) was 577.
Compound `COc1cccc2c1C(=O)c1c(O)c3c(c(O)c1C2=O)C[C@@](O)(C(=O)CO)C[C@@H]3O[C@H]1C[C@H](N)[C@H](O)[C@H](C)O1` [DOXORUBICIN] has an IC50 (SK-OV-3) of 4.16 nM, an IC50 (U-937) of 4.45 nM and an IC50 (K562) of 6.66 nM. For the same compound, the IC50 (GOTO) was 4.73 nM and the IC50 (NB1) was 5.15 nM.
With `NCc1nc2ccccc2[nH]1` the IC50 (NCI-H460) was 0.032 nM, the IC50 [1] was 0.0255 nM and the IC50 (HL-60) was 0.0291 nM. It also gave an IC50 (U-937) of 0.0298 nM, an IC50 (K562) of 0.0313 nM and an IC50 (G-361) of 0.0305 nM. The IC50 (SK-MEL-28) was 0.0301 nM, the IC50 (GOTO) was 0.0263 nM and the EC50 [2] was 0.01 nM. It also gave an IC50 [3] of 5100 nM, a selectivity ratio [4] of 1760 and an IC50 [5] of 876 nM. For the same compound, the IC90 (Hepacivirus hominis) was 2120 nM, the CC50 [6] was 451000 nM and the IC50 [7] was 0.0269 nM. The selectivity ratio (HCV NS3-4A protease) was 515.
`COc1c(C(=O)C2=CN3C(=CN=C2)Nc2ccccc23)c(O)cc2occc12` gave an IC50 (NCI-H460) of 0.0255 nM, an IC50 [1] of 0.0255 nM and an IC50 (HL-60) of 0.0305 nM. It also gave an IC50 (U-937) of 0.0301 nM, an IC50 (K562) of 0.0298 nM and an IC50 (G-361) of 0.0313 nM. It also gave an IC50 (SK-MEL-28) of 0.0305 nM, an IC50 (GOTO) of 0.0291 nM and an EC50 [2] of 0.06 nM. For the same compound, the IC50 [3] was 47500 nM, the selectivity ratio [4] was 23500 and the IC50 [5] was over 100000 nM. The IC50 [7] was 0.0284 nM.
Work on `CCNc1cccnc1N1CCN(C(=O)c2cc3cc(OC)ccc3[nH]2)CC1` [ATEVIRDINE MESYLATE] yielded an EC50 [2] of 1 nM.
Work on `CCCCCOC(=O)Nc1nc(=O)n([C@@H]2O[C@H](C)[C@@H](O)[C@H]2O)cc1F` [CAPECITABINE] yielded an IC50 [1] of 4.33 nM.
Compound `COc1c(C(=O)C2=CN3C=CNC=C3N=C2)c(O)c(OC)c2occc12` has an IC50 (NCI-H460) of 0.0255 nM, an IC50 [1] of 0.0284 nM and an IC50 (HL-60) of 0.0266 nM. For the same compound, the IC50 (U-937) was 0.0284 nM, the IC50 (K562) was 0.0321 nM and the IC50 (G-361) was 0.0298 nM. For the same compound, the IC50 (SK-MEL-28) was 0.026 nM, the IC50 (GOTO) was 0.0258 nM and the EC50 [2] was 0.09 nM. The IC50 [3] was 14600 nM, the selectivity ratio [4] was 20000 and the IC50 [5] was over 100000 nM. For the same compound, the IC50 [7] was 0.0373 nM.
With `Nc1ccn([C@@H]2O[C@H](CO)[C@@H](O)C2(F)F)c(=O)n1` [GEMCITABINE HYDROCHLORIDE] the IC50 (NCI-H460) was 2.13 nM.
Work on `COc1c(C(=O)C2=CN3C=CC=CC3N=C2)c(O)c(OC)c2occc12` (configuration not stated) yielded an IC50 (NCI-H460) of 0.0277 nM, an IC50 [1] of 0.0277 nM and an IC50 (HL-60) of 0.0275 nM. It also gave an IC50 (U-937) of 0.0298 nM, an IC50 (K562) of 0.0446 nM and an IC50 (G-361) of 0.0481 nM. For the same compound, the IC50 (SK-MEL-28) was 0.0305 nM, the IC50 (GOTO) was 0.0329 nM and the EC50 [2] was 0.03 nM. The IC50 [3] was 16300 nM, the selectivity ratio [4] was 23500 and the IC50 [5] was over 100000 nM. The IC50 [7] was 0.0255 nM.
With `CCC[C@H](NC(=O)[C@@H]1[C@H]2CCC[C@H]2CN1C(=O)[C@@H](NC(=O)[C@@H](NC(=O)c1cnccn1)C1CCCCC1)C(C)(C)C)C(=O)C(=O)NC1CC1` the IC50 [5] was 200 nM, the IC90 (Hepacivirus hominis) was 450 nM and the CC50 [6] was 90000 nM. The selectivity ratio (HCV NS3-4A protease) was 1200.
With `Nc1ccn([C@@H]2O[C@H](CO)[C@@H](O)[C@@H]2O)c(=O)n1` [CYTARABINE] the IC50 (SF-268) was 7.68 nM.
Work on `COc1c(C(=O)C2=CN3C=CSC3N=C2)c(O)c(OC)c2occc12` (configuration not stated) yielded an IC50 (SK-OV-3) of 3.28 nM, an IC50 (NCI-H460) of 0.0255 nM and an IC50 [1] of 0.028 nM. The IC50 (HL-60) was 0.0255 nM, the IC50 (U-937) was 0.0284 nM and the IC50 (K562) was 0.0446 nM. For the same compound, the IC50 (G-361) was 0.0384 nM, the IC50 (SK-MEL-28) was 0.0284 nM and the IC50 (GOTO) was 0.0281 nM. It also gave an EC50 [2] of 0.04 nM, an IC50 [3] of 15300 nM and a selectivity ratio [4] of 22600. For the same compound, the IC50 [5] was 342 nM, the IC90 (Hepacivirus hominis) was 1120 nM and the CC50 [6] was 127000 nM. For the same compound, the IC50 [7] was 0.0284 nM and the selectivity ratio (HCV NS3-4A protease) was 371.
In the case of `COc1c(C(=O)C2=CN3OC(C)=NC3N=C2)c(O)c(OC)c2occc12` (configuration not stated), the IC50 (NCI-H460) is reported as 0.0255 nM, the IC50 [1] is reported as 0.026 nM and the IC50 (HL-60) is reported as 0.0281 nM. It also gave an IC50 (U-937) of 0.0329 nM, an IC50 (K562) of 0.0284 nM and an IC50 (G-361) of 0.0287 nM. It also gave an IC50 (SK-MEL-28) of 0.0338 nM, an IC50 (GOTO) of 0.0284 nM and an EC50 [2] of 0.04 nM. For the same compound, the IC50 [3] was 0.3 nM, the selectivity ratio [4] was 7690 and the IC50 [5] was over 100000 nM. The IC50 [7] was 0.0281 nM.

From ChEMBL document CHEMBL1138617, “Synthesis of potent antitumor and antiviral benzofuran derivatives” (Bioorg Med Chem Lett, 2009)
